Measurements gathered from unrelated publications.
Each line is one published result; the experiments were not run side by side.
Cell line: A549
Read-out: cell growth or viability

O=C(Cn1cc(COc2ncnc3[nH]cnc23)nn1)Nc1ccc(O)cc1 — IC50 (MTT): 26 µM
COc1cccc2c1C(=O)c1c(O)c3c(c(O)c1C2=O)C[C@@](O)(C(=O)CO)C[C@@H]3O[C@H]1C[C@H](N)[C@H](O)[C@H](C)O1 — IC50 (MTT; 72 h): 0.52 µM
Fc1ccccc1Nc1nc(-c2ccncc2)nc2c1CNCC2 — IC50 (MTT): > 100 µM
CCCCC(=O)Nc1ccc(-c2cnc3ccn(CCC)c(=O)c3c2)cn1 — IC50 (CCK-8; 72 h): > 10 µM
OC1CCN(c2ccc(/C=N/NC(=S)Nc3ccc(Br)cc3)cc2)CC1 — IC50 (MTT; 24 h): 1.85 µM
COc1cccc2c1C(=O)c1c(O)c3c(c(O)c1C2=O)C[C@@](O)(C(=O)CO)C[C@@H]3O[C@H]1C[C@H](N)[C@H](O)[C@H](C)O1 — IC50 (MTT): 3.87 mg/L
C/C(=N\c1nc(N)nc(/N=C(\C)c2c(O)c3ccccc3oc2=O)n1)c1c(O)c2ccccc2oc1=O — IC50 (MTT; 48 h): 5.58 µM
CC(C)[C@@H]1NC(=O)[C@@H](CCCCN)NC(=O)[C@H]([C@@H](C)O)NC(=O)[C@@H](CCCN)NC(=O)[C@H](Cc2ccccc2)NC(=O)[C@@H](Cc2ccccc2)NC1=O — IC50 (ATP luminescence; 72 h): > 100 µM
COc1ccc(NC(=O)Nc2nc3cc(-c4ccc5ncn(CCN6CCOCC6)c(=O)c5c4)ccc3s2)cc1 — IC50 (MTT; 72 h): 1.4 µM
O=C(Nc1ccc(-c2ccc3ncn(Cc4ccccc4)c(=O)c3c2)cn1)C1CC1 — IC50 (CCK-8; 72 h): > 10 µM
O=C(Nc1ccc(F)cc1)Nc1nc2cc(-c3ccc4ncn(CC(=O)N5CCOCC5)c(=O)c4c3)ccc2s1 — IC50 (MTT; 72 h): > 20 µM
CCCn1cnc2ccc(-c3ccc(N4CCCC4=O)nc3)cc2c1=O — IC50 (CCK-8; 72 h): > 10 µM
COc1cc(CNc2ccc(C(=O)O)cc2)cc(OC)c1O — IC50 (resazurin; 72 h): > 100 µM
COc1cccc2c1C(=O)c1c(O)c3c(c(O)c1C2=O)C[C@@](O)(C(=O)CO)C[C@@H]3O[C@H]1C[C@H](N)[C@H](O)[C@H](C)O1 — IC50 (96 h): 0.236 µM
O=C(O)c1ccc(NCc2cccc(O)c2O)cc1 — IC50 (resazurin; 72 h): 90.7 µM
CCCn1cnc2ccc(-c3ccc(NC(=O)CNCC)nc3)cc2c1=O — IC50 (CCK-8; 72 h): 3.42 µM
O=C(Nc1ccc(Cl)cc1)Nc1nc2cc(-c3ccc4ncn(Cc5ccccc5)c(=O)c4c3)ccc2s1 — IC50 (MTT; 72 h): > 20 µM
CCCC(=O)Nc1ccc(-c2ccc3ncn(CCC)c(=O)c3c2)cn1 — IC50 (CCK-8; 72 h): 0.46 µM
NNc1nc2c(Cl)cc(Cl)cc2c(=O)n1-c1ccccc1 — IC50 (MTT; 48 h): > 200 µM
CCCCn1cnc2ccc(-c3ccc(NC(=O)NCC)nc3)cc2c1=O — IC50 (CCK-8; 72 h): > 10 µM
CC(=NNC(=O)c1cc(-c2ccccc2)n(-c2ccc(S(N)(=O)=O)cc2)n1)c1ccc(C)cc1 — IC50 (fluorescence; 48 h): 11.1 µM
CCCn1cnc2ccc(-c3ccc(NC(=O)CC)nc3)cc2c1=O — IC50 (CCK-8; 72 h): 2.35 µM
CCCc1cc2cc(-n3nc(C)c4c3CC(C)(C)CC4=O)cc(N3CCC(O)CC3)c2c(=O)[nH]1 — IC50 (MTS): 7.38 µM
